Molecules are shown by their SMILES.

Here are results for 97 compounds from ChEMBL document CHEMBL4513216, “Probing the Open Global Health Chemical Diversity Library for Multistage-Active Starting Points for Next-Generation Antimalarials” (ACS Infect Dis, 2020).

The data set can be described thus: Toxicity liver stage against HepG2, at 10uM. Type of data set: cell-based. The arrangement: test concentration 10 uM, cell line HepG2-A16-CD81EGFP. Conditions: human, HepG2-A16-CD81EGFP cells; read-out: INHIBITION
Put shortly: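 Uninfected HepG2-A16-CD81EGFP cells, 3 × 10^3 per well, 1536-well, plated on prespotted compound at 10 μM final, parasite-free screening media added to match infected plates; puromycin 10 μM positive, DMSO 0.5% negative; run in parallel with 48 h PbLuc assay at 37 °C, 5% CO2; viability by CellTiter-Glo luminescence, normalized to controls.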
As for `Cc1ccc(N2C(=O)N[C@@H]3CCN(C(=O)C4CC4)[C@@H]3C2=O)cc1`, the cytotoxicity at 10 µM turned out to be 3.85%.
With `Cc1occc(=O)c1OCc1noc(C(=O)NCC2CC2)n1`, the cytotoxicity at 10 µM was -2.51%.
The figure for `CCS(=O)(=O)N1CCN(CC(F)(F)F)CC1` is -1.99%.
The figure for `COC1(CNC(=O)NCCOc2ccccc2)CCSC1` (configuration not stated) is -0.572%; for `CCN1C(=O)CC[C@@H]2[C@H]1CCN2S(=O)(=O)c1cccs1` it is 0.169%; for `CCOCC(=O)N1CCCC2(CCN(c3ccccc3)C2=O)C1` (configuration not stated) it is 2.02%.
The figure for `CCCNC(=O)c1cc(-c2ccn(C(C)C)n2)n2ccccc12` is 1.92%.
With `CN(C)CC(=O)N1Cc2cc(N(C)C)ccc2C1c1cnco1` (configuration not stated), the cytotoxicity at 10 µM is -0.757%.
To `CNC(=O)[C@@H]1COC[C@H]2CN(C(=O)c3cccc(OC)c3)C[C@H]21` belongs 12.2%; to `CN1C(=O)CCC12CCCN(C(=O)c1ccoc1)C2` (configuration not stated), 2.65%.
The figure for `Cc1noc(C2(NC(=O)c3cccnc3O)CCCCC2)n1` is -9.83%; for `O=C(Cn1cc(-c2ccccc2)ncc1=O)Nc1nc(C2CC2)n[nH]1` it is 6.2%; for `COCC1CN(C(=O)c2cccn2C)Cc2ncnn2C1` (configuration not stated) it is -8.97%.
The figure for `CCN(Cc1nonc1C)C(=O)c1cnccn1` is -4.04%; for `CCCn1nnc(NCc2ccc(-c3ccc(Br)cc3)o2)n1` it is -4.11%.
Turning to `O=C1CNc2ncnc(Nc3cnn(Cc4ccccc4F)c3)c2N1`, the cytotoxicity at 10 µM was found to be 2.27%.
To `Cc1nc(NCc2cccnc2)cc(C2COCCN2)n1` (configuration not stated) belongs 3.78%.
Take `Cc1cc(C(F)(F)F)nc(C2COCCN2S(C)(=O)=O)n1` (configuration not stated): the cytotoxicity at 10 µM was -2.6%.
The figure for `Cn1ncc2ccc(C3CCCN(Cc4ccsc4)C3)nc21` (configuration not stated) is 8.61%.
Regarding `c1cnc2[nH]c(C3CCCC3)c(CN3CCOCC3)c2c1`, the cytotoxicity at 10 µM is -1.06%.
To `CC(C)C(=O)N1CCCC(c2cncc(Oc3cccnc3)n2)C1` (configuration not stated) belongs -2.83%.
The figure for `CNC(=O)c1cccc(C2CNCCN2C(=O)c2ccn(C)n2)c1` (configuration not stated) is -4.22%; for `Cc1ccc(C(=O)N2CCCC(c3[nH]ncc3S(C)(=O)=O)C2)s1` (configuration not stated) it is -10.6%; for `Cc1ccsc1C(=O)N1CCC(O)(CN2CCc3ccccc3C2)C1` (configuration not stated) it is 0.803%.
The figure for `Cc1ccc(Oc2nccnc2C2CCN(C(=O)C(C)(C)N)CC2)cc1` is -7.86%; for `CNc1cncc(C2CCCN2Cc2ccnc(N3CCCC3)n2)n1` (configuration not stated) it is -12.1%.
In the case of `Cc1nc(CCC(=O)NC2CCC2)cc(C2CCNCC2)n1`, the cytotoxicity at 10 µM was -5.15%.
To `COc1ccc(-c2nc(CCNCc3ccncc3)co2)cc1` belongs -6.11%; to `N#Cc1cccc(S(=O)(=O)NC(=O)C2CC(c3ccccc3)=NO2)c1` (configuration not stated), 1.85%; to `CC1CN(CC(=O)NCCc2ccccc2)CCN1c1nccs1` (configuration not stated), -2.79%.
The figure for `Cc1ccc(S(=O)(=O)NCCc2nnc[nH]2)c2cccnc12` is -5.93%.
To `CCOc1ccc(CNC2CCCN(c3cccnn3)C2)cc1OC` (configuration not stated) belongs -3.92%; to `Cc1nc(CCCNC(=O)c2c(F)cc(F)cc2F)n[nH]1`, -4.31%; to `CC(NC(=O)N1CCCC1)c1ccc(S(N)(=O)=O)cc1` (configuration not stated), -8.2%.
Turning to `CN(C)C(=O)COc1ccccc1CNC1CCc2ncnn2C1` (configuration not stated), the cytotoxicity at 10 µM worked out at 5.38%.
The figure for `COCC(=O)NS(=O)(=O)c1ccc(F)c(F)c1` is -6.49%; for `CS(=O)(=O)CCC(=O)NC(c1ccc(F)cc1)C(F)(F)F` (configuration not stated) it is -4.44%.
Take `O=C(NC1CC1)C1CCN(Cn2nc(-c3ccccc3)oc2=O)CC1`: the cytotoxicity at 10 µM came to 15%.
To `NC(=O)c1cc(NC(=O)N2CCOCC2)ccc1F` belongs -48.8%.
`CCOC(C)c1noc(CN2CCN(Cc3ccno3)CC2)n1` (configuration not stated): the cytotoxicity at 10 µM was determined as 7.24%.
To `Cc1nc(C)c(C(C)NC(=O)NCCNc2cccc(F)c2C#N)s1` (configuration not stated) belongs -1.37%.
Take `Cc1ccccc1OCCN(C)Cc1noc(CC(C)C)n1`: the cytotoxicity at 10 µM was -6.99%.
The figure for `CN(C)Cc1ccc(N2CCN(CCOCC(F)(F)F)CC2)nc1` is 1.25%; for `CCN(C(C)=O)C(c1ccc(Cl)cc1)c1ccccn1` (configuration not stated) it is -4.29%.
The figure for `CN(Cc1ccncc1)c1cncc(Br)c1` is 2.71%; for `Cc1cc(C(=O)NCC(=O)N2CCOCC2)nn1C(C)(C)C` it is -3.44%.
To `CC(Sc1nnc(C2CC2)n1CC(N)=O)c1ccc(Cl)cc1` (configuration not stated) belongs 7.72%.
As for `CCC(=O)NCC(=O)NCc1cc(Br)ccc1OC(F)F`, the cytotoxicity at 10 µM worked out at 17.5%.
As to `O=C(CCn1cncn1)NC1(c2cccc(Br)c2)CCC1`, the cytotoxicity at 10 µM is -20.2%.
To `O=C(CCc1cscn1)NS(=O)(=O)c1ccc2c(c1)CCC2` belongs -24.5%; to `Cc1nn(C)c(C)c1C1COCCN1C(=O)Cc1cccc(F)c1` (configuration not stated), -11%.
To `Cc1nc(C)n(CC2CCCN2CCCc2ccccc2)n1` (configuration not stated) belongs -14.1%; to `CC(=O)N1CCC(n2nccc2-c2cnc(NCCO)nc2)CC1`, -1%; to `CCCN(Cc1ccccc1C)C(CC)CO` (configuration not stated), -6.08%.
The figure for `Nc1nc(N2CCCC(COc3ccc(F)cc3)C2)c2nc[nH]c2n1` (configuration not stated) is 2.11%.
In the case of `CCN(CC)CCn1ccnc1-c1cccc(C#N)c1`, the cytotoxicity at 10 µM was -5%.
The figure for `CC(=O)N1CCC(N2CCN(Cc3ccc(C)o3)C(CCO)C2)CC1` (configuration not stated) is -3.57%; for `Cc1ccc(-n2ncc3c2CCCC3N)cc1C` (configuration not stated) it is -1.97%.
To `Cc1noc(-c2ccc(N[C@H]3CCCCNC3=O)nc2)n1` belongs 0.913%; to `Cn1ncc2c(NC3CCC3)nc(-c3ccncc3)nc21`, 16.7%.
Turning to `Cc1ccc(F)c(OC2(C(=O)O)CCN(C(=O)N3CCCC3)CC2)c1`, the cytotoxicity at 10 µM is -3.94%.
Turning to `Cc1nc[nH]c1CN(C)CC1CCCN(CCc2ccc(Cl)cc2)C1` (configuration not stated), the cytotoxicity at 10 µM is -15.5%.
To `Cn1c(Cn2cccn2)nnc1C1CCN(Cc2cccnc2N)CC1` belongs -9.12%; to `CCCc1noc(CN(C)C(=O)C2COc3ccccc3C2)n1` (configuration not stated), -7.01%.
The figure for `O=C(c1cccs1)N1CCC(Cn2nc(-c3ccco3)ccc2=O)CC1` is -2.21%; for `NC(=O)C1CCN(C(=O)CCCc2nnc(-c3ccccc3)o2)CC1` it is -13.2%.
To `O=C(CCCc1nc(-c2ccccc2)no1)N1CCN(CCO)CC1` belongs -3.54%; to `Cc1ncsc1C(=O)NC1CCN(CCCC#N)CC1`, -14.7%.
`CCC1CCCN(C(=O)NCc2cccnc2-n2cccn2)C1` (configuration not stated): the cytotoxicity at 10 µM is -0.734%.
The figure for `COc1c(C2CCCN2Cc2noc(C(C)C)n2)c(C)nn1C` (configuration not stated) is -8.93%; for `CCc1nc(CN2CCCC2c2c(C)nn(C)c2OC)no1` (configuration not stated) it is -6.07%; for `Cc1nc(C)n(CC2CCCN2Cc2nc3ccccc3s2)n1` (configuration not stated) it is -6.25%.
The figure for `CCn1ncc2c1CCCC2NCc1cccc2c1OCO2` (configuration not stated) is -6.43%; for `Cc1ccc(C(=O)NC2CCN(Cc3cccc4c3OCCO4)CC2)s1` it is -4.8%.
The figure for `COCc1ccc(CNCc2c(C)nn(C)c2N(C)C)cc1` is -16%; for `CC(NC(=O)CCOc1cccc(F)c1)c1nnc2n1CCC2` (configuration not stated) it is -14.1%; for `Cc1n[nH]c(C2CN(Cc3nnc(C4CC4)n3C)CCO2)n1` (configuration not stated) it is -16%.
For the compound `Cc1nn(C)c(C)c1C1CCCN1C(=O)CCNc1ncccn1` (configuration not stated), the cytotoxicity at 10 µM was -7.37%.
The figure for `COc1ccc(C(N)c2cccc(S(C)(=O)=O)c2)cc1` (configuration not stated) is 4.69%; for `Cc1nc(CNC(C)c2ccc(OCC(=O)NC3CC3)cc2)cs1` (configuration not stated) it is -2.82%.
To `Cc1nn(C)c(C)c1CNCc1ccnc(N2CCOCC2)c1` belongs 0.626%; to `Cc1nc2sccn2c1CN(CCCN(C)C)Cc1ccco1`, -0.215%; to `Cc1cnc(N2CC[C@@H](N3CCOCC3)[C@@H]2Cc2ccncc2)nc1`, 4.47%.
With `Cc1ccc(CNC(c2ccccc2)c2nccn2C)cc1` (configuration not stated), the cytotoxicity at 10 µM is -6.3%.
The figure for `CCCS(=O)(=O)N1CCO[C@H]2[C@H](OCc3ccccn3)CC[C@@H]21` is -9%.
To `CN1CCC(c2nc3ccc(-c4cccc(F)c4)cn3n2)CC1` belongs 10.4%; to `O=C(CC1CC1)N[C@@H]1CN(Cc2ccncc2)C[C@@H]2CCCO[C@@H]21`, -7.96%; to `CNC(=O)[C@H]1C[C@@H]2CN(Cc3cccnc3OC)C[C@@H]2N1C(C)C`, 11.5%.
The figure for `O=C(CC1CC1)NCc1cn2c(n1)CN(Cc1cccnc1)CC2` is -78%.
Regarding `Cn1nccc1-c1ccc2nc(C3CCN(CCO)CC3)nn2c1`, the cytotoxicity at 10 µM is -14.1%.
To `Cc1cccc(CN2C(=O)CC[C@@H]3[C@H]2CCN3Cc2ccc(C)s2)n1` belongs 5.45%; to `CN(C)CCN1CCO[C@H]2CN(C(=O)N(C)C)C[C@H]21`, 0.657%; to `CS(=O)(=O)N1CCC2(CN(C(=O)c3cccnc3)C2)C1`, -13%.
With `c1ccc(CN2C[C@H]3CCC[C@@]3(COCC3CCOCC3)C2)nc1`, the cytotoxicity at 10 µM worked out at 1.49%.
To `Cn1cc(CN2CCc3onc(C(=O)N4CCCC4)c3C2)cn1` belongs -12.2%; to `O=c1c2c[nH]c(N3CCOCC3)nc-2cn1Cc1cccc(F)c1`, -2.72%.
`COCC1N(C(=O)N2CCOCC2)C2CCC1(O)CC2` (configuration not stated): the cytotoxicity at 10 µM was -0.791%.
